# Screening results from PubChem.
# XBP1 UPR activ = adaptive UPR (XBP1) activation; CHO-XBP1 luciferase reporter, IRE1-XBP1 UPR activation, luminescence; percent of tunicamycin response, DMSO as zero; AID 463104; activation, % at 20 µM; 330,000 compounds, 0.33% hits;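 active = versus positive control, 20 µM dose yields 30% or more activation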;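 note: 100% = tunicamycin at 10 µg/mL and 0% = DMSO only wells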
#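 Material: CHO cell line with stable XBP1 luciferase reporter; schedule: 16-18 h cell attachment at 37 °C, then 6 h compound exposure; signal: glow luminescence from Steady-Glo reagent; medium: serum-containing F12 medium, 10% FBS; benchmarks: tunicamycin 10 µg/mL and vehicle-only wells; read-out: percent activation relative to tunicamycin reference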
# CHOP UPR activ = activators of apoptotic arm of unfolded protein response (CHOP); CHO-CHOP luciferase reporter, UPR activation, luminescence; percent of tunicamycin response over DMSO baseline; activation, % at 10 µM; 330,000 compounds, 0.34% hits; AID 449763;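 active = at 10 µM dose, activation of 40% or more, normalized to positive control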;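 note: 100% = tunicamycin at 10 µg/mL and 0% = DMSO alone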
#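 Assay system: CHO cells with stable CHOP pathway luciferase reporter; Buffer or medium: F12 plus 10% serum; Times: 16-18 h cell attachment, then 6 h compound exposure, 37 °C; Signal: luciferase luminescence; Read-out basis: percent activation relative to tunicamycin control; Control set: tunicamycin high control, DMSO low control.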
# PvdQ acylase = blocks Pseudomonas aeruginosa PvdQ acylase activity; 340,000 compounds, 0.063% hits; AID 488965; purified PvdQ acylase, fluorescence plate reader; inhibition, % at 10 µM; in the data active = inhibition above about 30%, passing the limit was not always enough;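 note: 0% = vehicle neutral wells and 100% = reference inhibitor wells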
# CHOP inhibitor = blocks CHOP induction under ER stress; CHO-K1 CHOP-promoter luciferase, tunicamycin-induced, 15-18 h; inhibition, % at 10 µM; 220,000 compounds, 3.8% hits; AID 2732;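 active = compounds that reduced the stress-induced luciferase reporter signal by more than about 70% of percent inhibition, limit read from the data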;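 note: 0% = tunicamycin plus vehicle and 100% = wells without tunicamycin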
# Active calls of the source: *; . = no result shown. The sample as a whole holds a higher share of hits than the screen did.
SMILES,XBP1 UPR activ,CHOP UPR activ,PvdQ acylase,CHOP inhibitor
CN(C)c1nc(N)nc(CSc2nc3cc(Cl)ccc3o2)n1,8,7,-5,77*
CCc1cc(-c2[nH]ncc2-c2ccc(OC)cc2)c(O)cc1O,-3,0,19,.
COC(=O)c1ccc(CNC(=O)COC(=O)C2CCC(C(C)(C)C)CC2)cc1 (stereo not given),0,2,-11,93*
Cc1cc(NC(=O)/C(C#N)=C/c2ccc(-c3cccc(C(F)(F)F)c3)o2)n(-c2ccccc2)n1,-1,0,11,85*
CCCCOc1ccc(CNC(=S)N/N=C/c2ccc(OC)c(OC)c2)cc1,-1,2,2,88*
CCCNC(=O)CS(=O)Cc1nc(-c2cccc(OC)c2)oc1C (stereo not given),-2,2,2,-18
CC(C)CCNC(=O)c1cccc(S(=O)(=O)N2CCc3ccccc32)c1,3,0,-2,6
COc1cccc(-c2cc(C(F)(F)F)nc(N3CCOCC3)n2)c1,-1,1,4,74*
CC1(C)CC2(CCO1)C(Nc1ccccc1)=NC(=S)N2CC(N)=O (stereo not given),-1,-1,8,6
COc1ccc(S(N)(=O)=O)cc1C(=O)N1CCCC1,0,-2,-16,1
Cc1ccc(Nc2nc3ccccc3nc2-n2nc(C)cc2C)cc1,0,0,1,6
CCCCn1c(=O)c(C(=O)N/N=C/c2ccc(F)cc2)c(O)c2ccccc21,1,0,.,16
CC(Oc1ccc(Cl)cc1Cl)C(=O)Nc1ccc2oc(-c3ccncc3)nc2c1 (stereo not given),1,-1,4,74*
COC(=O)C(Cc1ccc(O)cc1)NC(=O)c1ccc2c(c1)OCCO2 (stereo not given),-6,1,-2,.
CC(=O)Nc1nc(C)c(-c2nc3ccc([N+](=O)[O-])cc3[nH]2)s1,6,2,-12,.
CCOc1ccc(-c2[nH]ncc2Oc2ccccc2OC)c(O)c1,-2,0,-9,82*
CCc1ccc(S(=O)(=O)ON2C(=O)c3ccccc3C2=O)cc1,-5,1,-12,95*
CC(OC(=O)Cc1c[nH]c2ccccc12)C(=O)c1ccccc1 (stereo not given),1,1,7,.
COc1ccc(-c2[nH]n(-c3ccc([N+](=O)[O-])cc3)c(=O)c2C=NCc2ccncc2)cc1,2,2,5,85*
O=S(=O)(NCc1ccccc1)c1ccc(S(=O)(=O)N2CCCCC2)cc1,-1,1,-10,72*
Cc1c(C(=O)Nc2ccc(F)cc2)oc2ccc(S(=O)(=O)N3CCCC3)cc12,-2,-1,5,18
COC(=O)c1ccc2c(=O)n(CCCCCC(=O)O)c(=S)[nH]c2c1,-5,-3,0,73*
Cc1cc(C(=O)COC(=O)c2ccc[nH]c2=O)c(C)n1-c1ccccc1,-8,-3,2,70*
C(=N\Nc1ncnc2sc3c(c12)CCC3)/c1ccncc1,15,-2,-6,-10
Clc1ccc(CSc2nnc(-c3c[nH]c4ccccc34)o2)cc1,-1,3,13,48
SMILES,XBP1 UPR activ,CHOP UPR activ,PvdQ acylase,CHOP inhibitor
CCCCN(C(=O)CNC(=O)c1ccco1)C(C(=O)NC1CCCC1)c1ccc(OC)cc1 (stereo not given),1,-1,14,9
COc1ccc(-c2oc(=O)c3cc(OC)c(OC)cc3c2/C=C/c2ccc(OC(C)=O)cc2)cc1,18,15,-11,.
Cc1cccc(NC(=O)c2nc[nH]c2C(=O)NCCCNC(=O)c2[nH]cnc2C(=O)Nc2cccc(C)c2)c1,9,10,-11,.
CCOCCCN1CN(Cc2ccco2)CNC1=S,-3,1,-6,12
CCOc1ncccc1C(=O)OCc1cc(=O)oc2c(C)c(C)ccc12,.,.,1,75*
Brc1cc2c(cc1Br)OCCOCCOCCOCCO2,-3,-2,-9,3
Oc1ccc(-c2csc(Nc3ncccn3)n2)c(O)c1,-3,4,-14,94*
O=C(N/C=C/c1ccccc1)Nc1ccc(Cl)cc1,-2,4,-3,87*
COc1ccc(-c2cc(C(=O)Nc3c(C)nn(Cc4ccccc4)c3C)no2)cc1,1,-1,2,76*
Cc1ccccc1-c1nc(CS(=O)(=O)CC(=O)Nc2cc(F)ccc2F)c(C)o1,-1,-1,-8,78*
Cc1nc([N+](=O)[O-])c(Br)n1CC(=O)c1ccccc1,-2,5,-20,-97
COCCCNC(=O)CN1C(=O)/C(=C/c2ccccc2)Sc2ccccc21,1,3,-11,26
CCOc1cccc2cc(-c3csc(NC(=O)CCC(=O)NCCCN4CCC(C)CC4)n3)c(=O)oc12,3,5,.,-8
O=c1c2ccc(Cl)cc2nc(-c2cccc(C(F)(F)F)c2)n1O,5,20,-6,74*
O=C(NCc1ccc2c(c1)OCO2)Nc1cccc2ccccc12,-2,2,-6,86*
CC(C)[C@@H]1CC[C@@H](C)c2c(-c3ccccc3)n[nH]c21,-1,-3,16,92*
c1ccc(OCc2noc(CN3CC[C@@H]4CCCC[C@H]4C3)n2)cc1,1,0,7,75*
Cc1ccc(S(=O)(=O)Nc2cccc(C(=O)N3CCOCC3)c2)c(C)c1NS(C)(=O)=O,-2,-1,-10,.
O=C(CSCc1ccc(Cl)cc1)N/N=C/c1ccc(Cl)cc1Cl,0,0,-5,91*
Cc1cccc(C)c1-n1c(C)cc(/C=N\Nc2ccc([N+](=O)[O-])cn2)c1C,0,-1,-11,50
CCN1C(=O)/C(=C\c2ccc(F)cc2)N=C1SCC(=O)NCc1ccco1,-2,6,10,13
CCOc1cccc(-c2c(C(=O)N/N=C/c3ccsc3)nnn2-c2nonc2N)c1,-1,-1,11,.
CCOC(=O)c1c(C)[nH]c(C)c1S(=O)(=O)N1CCN(c2cccc(C)c2)C(C)C1 (stereo not given),4,0,1,.
CCN(c1ccccc1)S(=O)(=O)c1cc(C(=O)Nc2ccccc2Cl)ccc1F,-3,-2,49*,5
Cc1cc(Br)cc(C)c1NC(=S)NC(=O)CC(C)C,2,2,-16,92*
CC(=O)Nc1ccc(S(=O)(=O)NCCN2CCNC2=O)cc1Cl,-4,0,-11,.
CCCOc1ccc(/C(O)=C2\C(=O)C(=O)N(c3ccccn3)C2c2ccccc2F)cc1C (stereo not given),1,1,-4,.
CN(Cc1ccccc1)C(=O)CCSc1nc(-c2ccc3c(c2)OCO3)cc(C(F)(F)F)n1,5,0,-7,41
CCCCN(C(=O)c1ccco1)c1nnc(-c2cc(OC)c(OC)c(OC)c2)s1,1,1,-7,73*
